Results from ChEMBL document CHEMBL4765448, “Multiple biological active 4-aminopyrazoles containing trifluoromethyl and their 4-nitroso-precursors: Synthesis and evaluation” (Eur J Med Chem, 2020).
Converted amounts (≈) assume the structure as drawn. The source made the active and inactive calls. The calls are words filed in the database; no cut-off is given here.

Key:
[1] = Antioxidant activity assessed as trolox equivalent of ABTS radical scavenging activity measured after 1 hr by UV-vis spectrophotometric method; format: functional
Outline: (§1)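 ABTS cation-radical decolorization was read spectrophotometrically as the fall in absorbance after 1 h. Trolox was the reference. TEAC was taken as the ratio of concentration-response slopes, test/Trolox, and IC50 was also derived. Data are mean ± SEM, n = 3.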

[2] = Antioxidant activity assessed as ABTS radical scavenging activity measured after 1 hr by UV-vis spectrophotometric method; format: functional; outline: as §1
[3] = Antioxidant activity assessed as AAPH scavenging activity by measuring residual fluorescence at 10 uM measured at 1 min interval for 30 mins by ORAC fluorescein assay relative to control; format: functional
Outline: (§2)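 ORAC-FL assay with fluorescein as the probe and AAPH as the peroxyl radical generator. The loss of fluorescence over time was followed, and the result is given as % fluorescence restored at 10 and 50 µM. Each value is the mean of two independent experiments.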

[4] = Antioxidant activity assessed as AAPH scavenging activity by measuring residual fluorescence at 50 uM measured at 1 min interval for 30 mins by ORAC fluorescein assay relative to control; format: functional; outline: as §2
[5] = system: Erythrocyte; assay: Antioxidant activity in human erythrocytes assessed as protection against AAPH-induced hemolysis at 50 uM preincubated for 20 mins followed by AAPH addition and measured after 2 hrs by spectrophotometric method relative to control; format: functional; settings: time 140 min, 2.333 h
Outline: (§3)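 Erythrocyte hemolysis assay with AAPH as the free-radical initiator, testing 50 and 400 µM. Results are expressed as relative protection of membranes against oxidative damage, each the mean of two independent experiments.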

[6] = system: Erythrocyte; assay: Antioxidant activity in human erythrocytes assessed as protection against AAPH-induced hemolysis at 400 uM preincubated for 20 mins followed by AAPH addition and measured after 2 hrs by spectrophotometric method relative to control; format: functional; settings: time 140 min, 2.333 h; outline: as §3
[7] = system: Rattus norvegicus; assay: Antiinflammatory activity in rat model of carrageenan-induced paw edema assessed as inhibition of hind paw swelling at 15 mg/kg, ip measured after 1 hr relative to control; format: functional
[8] = system: Rattus norvegicus; assay: Antiinflammatory activity in rat model of carrageenan-induced paw edema assessed as inhibition of hind paw swelling at 15 mg/kg, ip measured after 3 hrs relative to control; format: functional
[9] = system: Rattus norvegicus; assay: Analgesic activity in rat assessed as prolongation of latency period at 15 mg/kg, ip measured after 1 hr by hot-plate test relative to control; format: functional
Outline: (§4)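 Hot-plate test in rats. Compounds were given by intraperitoneal injection. Latency was read at 1 h and, for some compounds, also at 2 h after dosing. Results are expressed as % prolongation of the latent period versus vehicle-treated control. Significance was given as p-values.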

[10] = system: Rattus norvegicus; assay: Analgesic activity in rat assessed as prolongation of latency period at 15 mg/kg, ip measured after 2 hrs by hot-plate test relative to control; format: functional; outline: as §4
[11] = system: Rattus norvegicus; assay: Antiinflammatory activity in rat model of carrageenan-induced paw edema assessed as inhibition of hind paw swelling at 15 mg/kg, ip measured after 5 hrs; format: functional, organism-based
[12] = Acute toxicity in mouse at 300 mg/kg, ip administered as single dose; format: organism-based; settings: in vivo
Outline: (§5)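 Mice, single intraperitoneal dose, following OECD Guideline for testing of chemicals; three mice per dose level; doses tested 10–300 mg/kg. Read-out is the number of survivors out of 3, used to estimate the expected LD50 range.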

[13] = Acute toxicity in ip dosed mouse administered as single dose; format: organism-based; settings: in vivo; outline: as §5
[14] = system: Rattus norvegicus; assay: Antiinflammatory activity in rat model of carrageenan-induced paw edema assessed as inhibition of hind paw swelling at 10 mg/kg, ip measured after 1 hr relative to control; format: functional
[15] = system: Rattus norvegicus; assay: Antiinflammatory activity in rat model of carrageenan-induced paw edema assessed as inhibition of hind paw swelling at 10 mg/kg, ip measured after 3 hrs relative to control; format: functional
[16] = system: Rattus norvegicus; assay: Analgesic activity in rat assessed as prolongation of latency period at 10 mg/kg, ip measured after 1 hr by hot-plate test relative to control; format: functional; outline: as §4
[17] = Acute toxicity in mouse at 70 mg/kg, ip administered as single dose; format: organism-based; settings: in vivo; outline: as §5
[18] = system: HeLa; assay: Cytotoxicity against human HeLa cells; format: functional, cell-based; settings: for IC50: Homo sapiens, HeLa, read-out: IC50
[19] = system: NHDF; assay: Cytotoxicity against HDF cells; format: cell-based, Homo sapiens
[20] = Selectivity index, ratio of IC50 for HDF cells to IC50 for human HeLa cells; format: toxicity; settings: HDF cells versus HeLa cells, read-out: Ratio IC50
[21] = system: Mycobacterium tuberculosis; assay: Antitubercular activity against Mycobacterium tuberculosis H37Rv; format: functional
Outline: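 Mycobacterium tuberculosis strain H37Rv; minimum inhibitory concentration (MIC) taken as the lowest level needed to inhibit bacterial growth; isoniazid and pyrazinamide served as reference drugs.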

[22] = system: Neisseria gonorrhoeae; assay: Antibacterial activity against Neisseria gonorrhoeae; format: functional
[23] = system: Escherichia coli; assay: Antibacterial activity against Escherichia coli; format: functional
[24] = system: Klebsiella pneumoniae; assay: Antibacterial activity against Klebsiella pneumoniae; format: functional
[25] = system: Citrobacter braakii; assay: Antibacterial activity against Citrobacter braakii; format: functional
[26] = system: Proteus vulgaris; assay: Antibacterial activity against Proteus vulgaris; format: functional
[27] = system: Serratia marcescens; assay: Antibacterial activity against Serratia marcescens; format: functional
[28] = system: Shigella flexneri; assay: Antibacterial activity against Shigella flexneri; format: functional
[29] = system: Pseudomonas aeruginosa; assay: Antibacterial activity against Pseudomonas aeruginosa; format: functional
[30] = system: Streptococcus pyogenes; assay: Antibacterial activity against Streptococcus pyogenes; format: functional
[31] = system: Staphylococcus aureus; assay: Antibacterial activity against Staphylococcus aureus; format: functional
[32] = system: Trichophyton rubrum; assay: Antifungal activity against Trichophyton rubrum; format: functional
[33] = system: Nannizzia gypsea; assay: Antifungal activity against Trichophyton gypseum; format: functional
[34] = system: Trichophyton tonsurans; assay: Antifungal activity against Trichophyton tonsurans; format: functional
[35] = system: Trichophyton violaceum; assay: Antifungal activity against Trichophyton violaceum; format: functional
[36] = system: Trichophyton interdigitale; assay: Antifungal activity against Trichophyton mentagrophytes var. interdigitale; format: functional
[37] = system: Epidermophyton floccosum; assay: Antifungal activity against Epidermophyton floccosum; format: functional
[38] = system: Microsporum canis; assay: Antifungal activity against Microsporum canis; format: functional
[39] = system: Candida albicans; assay: Antifungal activity against Candida albicans; format: functional
[40] = Acute toxicity in mouse at 60 mg/kg, ip administered as single dose; format: organism-based; settings: in vivo; outline: as §5
[41] = Acute toxicity in mouse at 150 mg/kg, ip administered as single dose; format: organism-based; settings: in vivo; outline: as §5
[42] = Acute toxicity in mouse at 75 mg/kg, ip administered as single dose; format: organism-based; settings: in vivo; outline: as §5
[43] = Acute toxicity in mouse at 10 mg/kg, ip administered as single dose; format: organism-based; settings: in vivo; outline: as §5
[44] = system: Rattus norvegicus; assay: Analgesic activity in rat assessed as prolongation of latency period at 25 mg/kg, ip measured after 1 hr by hot-plate test relative to control; format: functional, organism-based; outline: as §4
[45] = system: Rattus norvegicus; assay: Antiinflammatory activity in rat model of carrageenan-induced paw edema assessed as inhibition of hind paw swelling at 25 mg/kg, ip measured after 5 hrs; format: functional, organism-based

| SMILES | Activity [1] | IC50 [2] [µM] | Activity [3] [%] | Activity [4] [%] | fold change (FC) [5] | fold change (FC) [6] | Activity [9] [%] | Activity [11] | Activity [12] | MIC [22] [µg/mL] | MIC [23] [µg/mL] | MIC [24] [µg/mL] | MIC [25] [µg/mL] | MIC [26] [µg/mL] | MIC [27] [µg/mL] | MIC [28] [µg/mL] | MIC [29] [µg/mL] | MIC [30] [µg/mL] | MIC [31] [µg/mL] | MIC [32] [µg/mL] | other results |
| --- | --- | --- | --- | --- | --- | --- | --- | --- | --- | --- | --- | --- | --- | --- | --- | --- | --- | --- | --- | --- | --- |
| CS(=O)(=O)c1ccc(N2N=C(c3ccccc3)/C(=N\O)C2(O)C(F)(F)F)cc1 (stereo not given) | 0.16 equiv | 169 | 30.6 | 49.1 | 1.03 | 1.14 | 53.7 | Active | Non-Toxic |  |  |  |  |  |  |  |  |  |  |  | inhibition [7]: inactive; inhibition [8]: inactive; Activity [10]: 44.3%; LD50 [13]: > 300 mg/kg |
| O=C(O)Cc1ccccc1Nc1c(Cl)cccc1Cl [DICLOFENAC] |  |  |  |  |  |  |  |  |  |  |  |  |  |  |  |  |  |  |  |  | inhibition in vivo at 10 mg/kg [14]: 53.9%; inhibition in vivo at 10 mg/kg [15]: 61.8%; Activity [16]: 57.1%; Activity [17]: Non-Toxic |
| Cc1ccc(C2=NN(c3ccc(S(N)(=O)=O)cc3)C(O)(C(F)(F)F)/C2=N/O)cc1 (stereo not given) | 0.48 equiv | 45.3 | 38.5 | 59.4 | 1.09 | 1.08 | 58.9 | Active | Non-Toxic |  |  |  |  |  |  |  |  |  |  |  | Activity [18]: Dose-dependent effect; IC50 [18]: 7.23 µM; IC50 ([19]; Homo sapiens, NHDF, read-out: IC50): 99.3 µM; selectivity ratio [20]: 13.7; inhibition [7]: inactive; inhibition [8]: inactive; Activity [10]: 96.55%; LD50 [13]: > 300 mg/kg |
| Cl.Cn1nc(C(F)(F)F)c(N)c1-c1ccccc1 | inactive |  | 38.2 | 79 | 1.19 | 1.11 | 100.74 | Active |  | > 250 | > 250 | > 250 | > 250 | > 250 | > 250 | > 250 | > 250 | > 250 | > 250 | 200 | MIC [21]: 12.5 µg/mL; MIC [33]: > 200 µg/mL; MIC [34]: > 200 µg/mL; MIC [35]: 200 µg/mL; MIC [36]: > 200 µg/mL; MIC [37]: 200 µg/mL; MIC [38]: 200 µg/mL; MIC [39]: > 200 µg/mL; Activity [18]: Dose-dependent effect; IC50 [18]: 0.074 µM; IC50 ([19]; nhdf): Not Active; selectivity ratio [20]: > 1350; inhibition in vivo at 15 mg/kg [7]: 54.3%; inhibition in vivo at 15 mg/kg [8]: 32.9%; Activity [40]: Non-Toxic |
| Cl.Nc1c(C(F)(F)F)n[nH]c1-c1cccs1 |  | 13.3 |  |  |  |  |  |  |  | 62.5 | > 250 | > 250 | > 250 | > 250 | > 250 | > 250 | > 250 | > 250 | > 250 | 200 | MIC [33]: > 200 µg/mL; MIC [34]: > 200 µg/mL; MIC [35]: > 200 µg/mL; MIC [36]: > 200 µg/mL; MIC [37]: 200 µg/mL; MIC [38]: 200 µg/mL; MIC [39]: > 200 µg/mL; Activity [41]: Toxic; Activity [42]: Toxic; Activity [43]: Non-Toxic |
| Cc1ccc(-c2c(N=O)c(C(F)(F)F)nn2-c2ccc(S(N)(=O)=O)cc2)cc1 |  |  |  |  |  |  |  |  | Non-Toxic | 31.2 (≈ 76 µM) | > 250 | > 250 | > 250 | > 250 | > 250 | > 250 | > 250 | > 250 | > 250 | 200 (≈ 487 µM) | MIC [33]: 200 µg/mL (≈ 487 µM); MIC [34]: 200 µg/mL (≈ 487 µM); MIC [35]: > 200 µg/mL; MIC [36]: 200 µg/mL (≈ 487 µM); MIC [37]: 200 µg/mL (≈ 487 µM); MIC [38]: 200 µg/mL (≈ 487 µM); MIC [39]: > 200 µg/mL; Activity [44]: inactive; Activity [45]: inactive |
